Measured values reported in ChEMBL document CHEMBL2396646, “N-Acyl-N'-arylpiperazines as negative allosteric modulators of mGlu1: identification of VU0469650, a potent and selective tool compound with CNS exposure in rats” (Bioorg Med Chem Lett, 2013).

Tests used:
[1] = target: T1, Metabotropic glutamate receptor 1 (Homo sapiens, UniProt Q13255); experiment: Negative allosteric modulation of human mGluR1 expressed in HEK293A cells assessed as inhibition of glutamate-induced calcium mobilization at 30 uM relative to glutamate; assay type: functional, cell-based; conditions: HEK293-A
Target sequence in this assay (Q13255 19-1194 limits assumed): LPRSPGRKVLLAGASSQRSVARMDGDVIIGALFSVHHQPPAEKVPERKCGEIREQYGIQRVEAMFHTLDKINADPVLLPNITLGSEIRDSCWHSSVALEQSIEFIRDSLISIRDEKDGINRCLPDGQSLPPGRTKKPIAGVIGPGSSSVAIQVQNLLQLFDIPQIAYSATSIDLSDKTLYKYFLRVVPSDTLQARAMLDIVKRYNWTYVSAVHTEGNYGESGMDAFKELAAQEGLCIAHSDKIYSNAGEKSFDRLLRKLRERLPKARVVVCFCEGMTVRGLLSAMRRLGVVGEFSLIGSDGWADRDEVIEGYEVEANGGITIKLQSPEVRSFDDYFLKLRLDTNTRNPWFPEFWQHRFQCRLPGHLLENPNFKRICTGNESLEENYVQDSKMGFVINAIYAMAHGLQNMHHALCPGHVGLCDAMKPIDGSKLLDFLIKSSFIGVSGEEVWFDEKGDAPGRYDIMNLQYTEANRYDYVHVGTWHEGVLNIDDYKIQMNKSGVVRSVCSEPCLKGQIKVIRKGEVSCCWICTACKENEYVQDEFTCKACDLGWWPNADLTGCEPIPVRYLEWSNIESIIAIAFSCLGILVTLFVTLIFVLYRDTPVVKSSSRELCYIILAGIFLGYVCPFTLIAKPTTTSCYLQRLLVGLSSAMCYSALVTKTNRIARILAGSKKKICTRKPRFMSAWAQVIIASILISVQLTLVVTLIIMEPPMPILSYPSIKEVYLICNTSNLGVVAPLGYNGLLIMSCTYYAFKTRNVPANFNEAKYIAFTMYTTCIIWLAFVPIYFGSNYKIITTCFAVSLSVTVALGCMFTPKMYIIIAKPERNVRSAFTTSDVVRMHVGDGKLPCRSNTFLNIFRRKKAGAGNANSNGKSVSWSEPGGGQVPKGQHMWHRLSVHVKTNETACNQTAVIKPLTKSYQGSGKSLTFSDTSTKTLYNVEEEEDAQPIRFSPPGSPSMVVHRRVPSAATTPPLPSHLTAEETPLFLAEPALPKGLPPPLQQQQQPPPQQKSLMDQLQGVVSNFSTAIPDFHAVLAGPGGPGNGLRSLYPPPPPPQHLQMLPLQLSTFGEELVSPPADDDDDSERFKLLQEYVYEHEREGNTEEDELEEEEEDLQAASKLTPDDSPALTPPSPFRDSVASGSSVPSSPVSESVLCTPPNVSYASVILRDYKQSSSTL

[2] = target: T1, Metabotropic glutamate receptor 1; experiment: Negative allosteric modulation of human mGluR1 expressed in HEK293A cells assessed as inhibition of glutamate-induced calcium mobilization; assay type: functional, cell-based, HEK293-A
Target sequence in this assay (Q13255 whole entry): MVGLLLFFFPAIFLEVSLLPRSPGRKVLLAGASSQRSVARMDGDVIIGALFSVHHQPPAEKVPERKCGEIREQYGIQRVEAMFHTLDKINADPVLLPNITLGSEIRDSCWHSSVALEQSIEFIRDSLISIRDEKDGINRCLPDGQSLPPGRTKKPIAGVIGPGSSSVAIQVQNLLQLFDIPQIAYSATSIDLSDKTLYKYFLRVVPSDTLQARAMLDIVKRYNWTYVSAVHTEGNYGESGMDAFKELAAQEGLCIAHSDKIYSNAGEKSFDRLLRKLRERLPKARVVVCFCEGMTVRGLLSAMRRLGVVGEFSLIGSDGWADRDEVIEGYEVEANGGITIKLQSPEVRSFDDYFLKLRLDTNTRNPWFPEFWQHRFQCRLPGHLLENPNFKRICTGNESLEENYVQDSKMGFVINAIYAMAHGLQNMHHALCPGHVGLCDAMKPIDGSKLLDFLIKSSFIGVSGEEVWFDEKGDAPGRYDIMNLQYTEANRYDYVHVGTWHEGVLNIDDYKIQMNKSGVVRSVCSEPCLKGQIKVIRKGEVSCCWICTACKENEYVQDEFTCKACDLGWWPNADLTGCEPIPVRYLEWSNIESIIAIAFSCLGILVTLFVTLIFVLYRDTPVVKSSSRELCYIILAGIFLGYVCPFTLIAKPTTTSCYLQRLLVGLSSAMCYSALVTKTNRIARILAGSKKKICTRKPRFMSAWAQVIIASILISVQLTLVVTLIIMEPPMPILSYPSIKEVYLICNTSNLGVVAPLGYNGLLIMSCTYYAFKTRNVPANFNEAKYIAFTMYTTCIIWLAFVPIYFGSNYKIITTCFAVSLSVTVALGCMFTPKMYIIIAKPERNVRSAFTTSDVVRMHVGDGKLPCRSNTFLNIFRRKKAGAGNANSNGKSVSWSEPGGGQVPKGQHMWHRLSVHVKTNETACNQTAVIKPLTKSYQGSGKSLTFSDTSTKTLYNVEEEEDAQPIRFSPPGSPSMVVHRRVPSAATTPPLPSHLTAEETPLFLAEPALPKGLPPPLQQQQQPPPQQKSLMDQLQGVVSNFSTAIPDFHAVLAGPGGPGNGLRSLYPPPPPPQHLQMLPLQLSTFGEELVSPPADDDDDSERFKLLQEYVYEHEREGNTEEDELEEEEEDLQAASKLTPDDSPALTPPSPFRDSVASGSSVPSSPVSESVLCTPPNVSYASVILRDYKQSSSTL

Plasma = experiment: Fraction unbound in rat plasma by equilibrium dialysis; assay type: ADME, cell-free
Outline: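 Binding to rat plasma proteins and to rat brain homogenate measured by equilibrium dialysis. Fraction unbound reported.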

For `C[C@@H]1CN(c2ccc(F)cn2)CCN1C(=O)C12CC3CC(CC(C3)C1)C2`, the inhibition [1] was 1.3%, the IC50 [2] was 414 nM and the Fu (Plasma) was 0.012.
For `C[C@@H]1CN(c2cnccn2)CCN1C(=O)C12CC3CC(CC(C3)C1)C2`, the inhibition [1] was -0.3% and the IC50 [2] was 1190 nM.
`C[C@@H]1CN(C(=O)C2CCCCCC2)CCN1c1ccccn1` was tested, and the inhibition [1] was 62.6% and the IC50 [2] was greater than 10000 nM.
`C[C@@H]1CN(C(=O)C23C4C5C6C4C2C6C53)CCN1c1ccccn1` (some centres undefined) gave an IC50 [2] greater than 30000 nM.
For `C[C@@H]1CN(c2ccccn2)CCN1C(=O)C12C3C4C5C3C1C5C42` (some centres undefined), the inhibition [1] was 62.7% and the IC50 [2] was greater than 10000 nM.
`C[C@@H]1CN(C(=O)C(C)(C)C)CCN1c1ccccn1` was tested, and the IC50 [2] was greater than 30000 nM.
`C[C@@H]1CN(c2ncccc2F)CCN1C(=O)C12CC3CC(CC(C3)C1)C2` was tested, and the inhibition [1] was 2.4% and the IC50 [2] was 712 nM.
For `C[C@@H]1CN(C(=O)C2CC2)CCN1c1ccccn1`, the IC50 [2] was greater than 30000 nM.
For `C[C@@H]1CN(C(=O)C2CCCCC2)CCN1c1ccccn1`, the IC50 [2] was greater than 30000 nM.
`C[C@@H]1CN(c2ccncn2)CCN1C(=O)C12CC3CC(CC(C3)C1)C2` gave an inhibition [1] of -1% and an IC50 [2] of 1330 nM.
`C[C@@H]1CN(C(=O)C2CCCCCCC2)CCN1c1ccccn1` was tested, and the inhibition [1] was 52.9% and the IC50 [2] was greater than 10000 nM.
`C[C@@H]1CN(c2cccnc2)CCN1C(=O)C12CC3CC(CC(C3)C1)C2` showed an inhibition [1] of 1.8% and an IC50 [2] of 596 nM.
Work on `C[C@@H]1CN(C(=O)C2CC3CCCC(C3)C2)CCN1c1ccccn1` (some centres undefined) yielded an inhibition [1] of 12.2% and an IC50 [2] greater than 10000 nM.
In the case of `C[C@@H]1CN(c2ccccn2)CCN1C(=O)C1CC1`, the IC50 [2] is reported as greater than 30000 nM.
Work on `C[C@@H]1CN(C(=O)C23CC4CC(CC(C4)C2)C3)CCN1c1cnccn1` yielded an inhibition [1] of 34% and an IC50 [2] greater than 10000 nM.
In the case of `O=C(N1CCN(c2nccs2)CC1)C12CC3CC(CC(C3)C1)C2`, the inhibition [1] is reported as 1.1% and the IC50 [2] is reported as 630 nM.
In the case of `C[C@@H]1CN(C(=O)C23CC4CC(CC(C4)C2)C3)CCN1c1ncccn1`, the inhibition [1] is reported as 17% and the IC50 [2] is reported as greater than 10000 nM.
In the case of `C[C@@H]1CN(c2ncccn2)CCN1C(=O)C12CC3CC(CC(C3)C1)C2`, the inhibition [1] is reported as 0.9% and the IC50 [2] is reported as 714 nM.
With `C[C@@H]1CN(C(=O)[C@H]2CC[C@H](C)CC2)CCN1c1ccccn1` the IC50 [2] was greater than 30000 nM.
`C[C@@H]1CN(c2cccc(F)n2)CCN1C(=O)C12CC3CC(CC(C3)C1)C2` showed an inhibition [1] of 2%, an IC50 [2] of 255 nM and a Fu (Plasma) of 0.006.
Compound `C[C@@H]1CN(c2ccccc2C#N)CCN1C(=O)C12CC3CC(CC(C3)C1)C2` has an inhibition [1] of 2.1%, an IC50 [2] of 264 nM and a Fu (Plasma) of 0.003.
